Assay results as given in ChEMBL document CHEMBL2176871, “Development of ligands at γ-aminobutyrric acid type A (GABAA) receptor subtype as new agents for pain relief” (Bioorg Med Chem, 2011).
pKi: −log10 of the molar value.

Experiments:
[1] = test system: Mus musculus; assay: Antihyperalgesic activity against streptozotocin-induced hyperalgesia in Swiss albino mouse […] assessed as licking latency time at 30 mg/kg, po after 60 mins by hot plate test (reference value: 9.2 +/- 0.8 secs); assay type: functional
[2] = test system: Rattus norvegicus; assay: Toxicity in Sprague-Dawley rat mononeuropathy pain model assessed as effect on contralateral paw pressure at 30 mg/kg, po after 45 mins by paw pressure test; assay type: organism-based; set-up: dose 30 mg/kg, route oral; conditions: in vivo, 0.75 h
In short: (§1)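 Same sciatic-ligation rat model, 14 days after surgery. Threshold measured on the non-operated contralateral hind paw by analgesimeter at 32 g/s; first-struggle endpoint; 250 g cut-off; pretest rats outside 40–75 g rejected. Compound given po in 10 ml/kg; readings at 15, 30 and 45 min.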

[3] = test system: Rattus norvegicus; assay: Antinociceptive activity in Sprague-Dawley rat mononeuropathy pain model assessed as increase in injured paw pressure at 10 mg/kg, po after 45 mins by paw pressure test relative to non-treated control; assay type: functional
In short: (§2)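 Chronic constriction injury: loose ligatures placed on the common sciatic nerve under chloral hydrate; contralateral sham dissection. Tested 14 days after surgery. Paw pressure applied at 32 g/s; threshold taken as the force causing the first struggle; cut-off 250 g; pretest outliers (<40 g or >75 g) excluded. Oral dosing in 10 ml/kg; read at 15, 30 and 45 min; compared with a CMC-treated group.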

[4] = test system: Mus musculus; assay: Anticonvulsant activity in Swiss albino mouse […] assessed as protection against intraperitoneally administered pentylenetetrazol-induced seizures at 30 mg/kg, po after 30 mins; assay type: functional
In short: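 Male Swiss albino mice. Compounds given po and PTZ 90 mg/kg injected 30 min later; PTZ was dissolved in 0.9% NaCl saline. Clonic generalized convulsions were recorded over 30 min. Each value is the mean of 10 mice. The methods give the PTZ route as s.c. and the table footnote gives it as ip.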

[5] = test system: Mus musculus; assay: Antihyperalgesic activity Swiss albino mouse […] assessed as licking latency time at 30 mg/kg, po after 60 mins by hot plate test (reference value: 17.9 +/- 1.1 secs); assay type: functional
In short: (§3)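 Hot plate at 52.5 ± 0.1 °C in non-diabetic male Swiss mice. Latency to licking of fore or hind paws was timed before dosing and every 15 min up to 60 min after oral dosing. Mice with pretest latencies below 12 s or above 18 s were excluded. Cut-off was 45 s.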

[6] = test system: Mus musculus; assay: Antihyperalgesic activity against streptozotocin-induced hyperalgesia in Swiss albino mouse […] assessed as licking latency time at 30 mg/kg, po after 45 mins by hot plate test (reference value: 9.2 +/- 0.8 secs); assay type: functional
[7] = species on record: Bos taurus; assay: Displacement of [3H]Ro151788 from GABA(A)/BzR in bovine cerebral cortex membrane at 10 uM; assay type: cell membranes
In short: (§4)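 Bovine cerebral cortex membranes in 50 mM Tris-citrate pH 7.4; [3H]flumazenil displacement. Compounds first tested at a fixed 10 µM; Ki determined only when inhibition exceeded 80%, using at least six concentrations. Five experiments run in triplicate; IC50 obtained by iterative curve fitting and converted to Ki with the Cheng–Prusoff equation.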

[8] = test system: Mus musculus; assay: Antihyperalgesic activity Swiss albino mouse […] assessed as licking latency time at 30 mg/kg, po after 30 mins by hot plate test (reference value: 17.9 +/- 1.1 secs); assay type: functional; in short: as §3
[9] = test system: Rattus norvegicus; assay: Toxicity in Sprague-Dawley rat mononeuropathy pain model assessed as effect on contralateral paw pressure at 1 mg/kg, po after 45 mins by paw pressure test; assay type: organism-based; set-up: dose 1 mg/kg, route oral; conditions: in vivo, 0.75 h; in short: as §1
[10] = Displacement of [3H]Ro151788 from GABA(A)/BzR in bovine cerebral cortex membrane; assay type: cell membranes, Bos taurus; in short: as §4
[11] = test system: Rattus norvegicus; assay: Toxicity in Sprague-Dawley rat mononeuropathy pain model assessed as effect on contralateral paw pressure at 10 mg/kg, po after 45 mins by paw pressure test; assay type: organism-based; set-up: dose 10 mg/kg, route oral; conditions: in vivo, 0.75 h; in short: as §1
[12] = test system: Rattus norvegicus; assay: Antinociceptive activity in Sprague-Dawley rat mononeuropathy pain model assessed as increase in injured paw pressure at 1 mg/kg, po after 30 mins by paw pressure test relative to non-treated control; assay type: functional; in short: as §2
[13] = test system: Rattus norvegicus; assay: Antinociceptive activity in Sprague-Dawley rat mononeuropathy pain model assessed as increase in injured paw pressure at 60 mg/kg, po after 45 mins by paw pressure test relative to non-treated control; assay type: functional; in short: as §2
[14] = test system: Mus musculus; assay: Antihyperalgesic activity Swiss albino mouse […] assessed as licking latency time at 30 mg/kg, po after 15 mins by hot plate test (reference value: 17.9 +/- 1.1 secs); assay type: functional; in short: as §3
[15] = test system: Rattus norvegicus; assay: Toxicity in Sprague-Dawley rat mononeuropathy pain model assessed as effect on contralateral paw pressure at 1 mg/kg, po after 30 mins by paw pressure test; assay type: organism-based; set-up: dose 1 mg/kg, route oral; conditions: in vivo, 0.5 h; in short: as §1
[16] = test system: Rattus norvegicus; assay: Toxicity in Sprague-Dawley rat mononeuropathy pain model assessed as effect on contralateral paw pressure at 60 mg/kg, po after 30 mins by paw pressure test; assay type: organism-based; set-up: dose 60 mg/kg, route oral; conditions: in vivo, 0.5 h; in short: as §1
[17] = test system: Rattus norvegicus; assay: Antinociceptive activity in Sprague-Dawley rat mononeuropathy pain model assessed as increase in injured paw pressure at 30 mg/kg, po after 15 mins by paw pressure test relative to non-treated control; assay type: functional; in short: as §2
[18] = test system: Rattus norvegicus; assay: Antinociceptive activity in Sprague-Dawley rat mononeuropathy pain model assessed as increase in injured paw pressure at 30 mg/kg, po after 30 mins by paw pressure test relative to non-treated control; assay type: functional; in short: as §2
[19] = test system: Mus musculus; assay: Antihyperalgesic activity against streptozotocin-induced hyperalgesia in Swiss albino mouse […] assessed as licking latency time at 30 mg/kg, po after 15 mins by hot plate test (reference value: 9.2 +/- 0.8 secs); assay type: functional
[20] = test system: Rattus norvegicus; assay: Antinociceptive activity in Sprague-Dawley rat mononeuropathy pain model assessed as increase in injured paw pressure at 1 mg/kg, po after 15 mins by paw pressure test relative to non-treated control; assay type: functional; in short: as §2
[21] = test system: Rattus norvegicus; assay: Toxicity in Sprague-Dawley rat mononeuropathy pain model assessed as effect on contralateral paw pressure at 10 mg/kg, po after 15 mins by paw pressure test; assay type: organism-based; set-up: dose 10 mg/kg, route oral; conditions: in vivo, 0.25 h; in short: as §1
[22] = test system: Rattus norvegicus; assay: Toxicity in Sprague-Dawley rat mononeuropathy pain model assessed as effect on contralateral paw pressure at 30 mg/kg, po after 30 mins by paw pressure test; assay type: organism-based; set-up: dose 30 mg/kg, route oral; conditions: in vivo, 0.5 h; in short: as §1
[23] = test system: Rattus norvegicus; assay: Antinociceptive activity in Sprague-Dawley rat mononeuropathy pain model assessed as increase in injured paw pressure at 1 mg/kg, po after 45 mins by paw pressure test relative to non-treated control; assay type: functional; in short: as §2
[24] = test system: Rattus norvegicus; assay: Toxicity in Sprague-Dawley rat mononeuropathy pain model assessed as effect on contralateral paw pressure at 60 mg/kg, po after 15 mins by paw pressure test; assay type: organism-based; set-up: dose 60 mg/kg, route oral; conditions: in vivo, 0.25 h; in short: as §1
[25] = test system: Mus musculus; assay: Antihyperalgesic activity against streptozotocin-induced hyperalgesia in Swiss albino mouse […] assessed as licking latency time at 30 mg/kg, po after 30 mins by hot plate test (reference value: 9.2 +/- 0.8 secs); assay type: functional
[26] = test system: Rattus norvegicus; assay: Antinociceptive activity in Sprague-Dawley rat mononeuropathy pain model assessed as increase in injured paw pressure at 10 mg/kg, po after 30 mins by paw pressure test relative to non-treated control; assay type: functional; in short: as §2
[27] = test system: Mus musculus; assay: Antihyperalgesic activity Swiss albino mouse […] assessed as licking latency time at 30 mg/kg, po after 45 mins by hot plate test (reference value: 17.9 +/- 1.1 secs); assay type: functional; in short: as §3
[28] = test system: Rattus norvegicus; assay: Antinociceptive activity in Sprague-Dawley rat mononeuropathy pain model assessed as increase in injured paw pressure at 10 mg/kg, po after 15 mins by paw pressure test relative to non-treated control; assay type: functional; in short: as §2
[29] = test system: Rattus norvegicus; assay: Toxicity in Sprague-Dawley rat mononeuropathy pain model assessed as effect on contralateral paw pressure at 1 mg/kg, po after 15 mins by paw pressure test; assay type: organism-based; set-up: dose 1 mg/kg, route oral; conditions: in vivo, 0.25 h; in short: as §1

Work on `Cc1cnn2c1n[n+]([O-])c1ccc(OCc3ccccc3)cc12` yielded a Time [1] of 15.7 s, an Activity [2] of 60.5 g and an Activity [3] of 30.4 g. It also gave an Activity [4] of 10%, a Time [5] of 17.2 s and a Time [6] of 18.8 s. For the same compound, the inhibition [7] was over 80%, the Time [8] was 18.1 s and the Activity [9] was 59.1 g. The pKi [10] was 8.33, the Activity [11] was 63.5 g and the Activity [12] was 34.5 g. It also gave an Activity [13] of 31.5 g, a Time [14] of 17.2 s and an Activity [15] of 60.6 g. The Activity [16] was 60.8 g, the Activity [17] was 52.8 g and the Activity [18] was 44.2 g. It also gave a Time [19] of 14.9 s, an Activity [20] of 32.3 g and an Activity [21] of 60.4 g. For the same compound, the Activity [22] was 63.8 g, the Activity [23] was 30.8 g and the Activity [24] was 59.9 g. For the same compound, the Time [25] was 17.6 s, the Activity [26] was 40.1 g and the Time [27] was 18.5 s. It also gave an Activity [28] of 48.7 g and an Activity [29] of 57.3 g.
